Measurements pooled from the literature.
Compare with care: the assays were run in different laboratories.
CYP2B6: Cytochrome P450 2B6 (CYP2B6, Homo sapiens, UniProt P20813)

Cc1ccn2c(C(=O)N3CCN(Cc4cn(-c5ccc(C(F)(F)F)cc5)nn4)CC3)c(C)nc2c1  CC50 (HeLa; cell growth or viability, resazurin): > 100 µM
Cc1ccc(C(=O)N2CCOC[C@H]2Cc2cccc(-n3nccn3)c2)c(-n2nccn2)c1  inhibition (CYP2B6; enzyme activity, inhibitor; human, liver microsomes; 100 µM): 44%
Cc1nc2ccc(Cl)cn2c1C(=O)N1CCN(Cc2cn(-c3ccc(C(F)(F)F)cc3)nn2)CC1  CC50 (HeLa; cell growth or viability, resazurin): > 100 µM
Oc1c(Br)cc(Cl)c2cccnc12  CL/F (Sprague-Dawley rat, plasma; oral, 20 mg/kg): 85 mL/min/kg
Fc1ccc(-c2csc(NN=Cc3cccc(C(F)(F)F)c3)n2)cc1  haemolysis (haemolysis; human; 50 µM, 30 min, pH 7.4): 30.7%
C[C@@H](Cn1ccc(-c2ccc(C#N)c(Cl)c2)n1)NC(=O)c1cc([C@@H](C)O)[nH]n1  IC50 (UDP-glucuronosyltransferase 1A6 (UGT1A6, Homo sapiens, UniProt P19224); enzyme activity, inhibitor; human, liver microsomes): > 100 µM
Cc1ccn2c(C(=O)N3CCN(CCn4cc(C5CC5)nn4)CC3)c(C)nc2c1  CC50 (HeLa; cell growth or viability, resazurin): > 100 µM
Fc1ccc(-c2csc(NN=Cc3cccs3)n2)cc1  haemolysis (haemolysis; human; 10 µM, 30 min, pH 7.4): 11.4%
CCOP(=O)(OCC)[C@@H]1C[C@H](n2cc(-c3ccccc3)nn2)ON1C  CC50 (HeLa; cell growth or viability; 72 h): > 250 µM
C=CC(=O)N(C)CCOc1c(N)ncnc1-c1cc(F)cc(NC(=O)c2ccc(C3CC3)cc2F)c1C  Km (CYP2B6; enzyme activity, substrate; 10 min, pH 7.4): 1.3 µM
CCOP(=O)(OCC)[C@@H]1C[C@@H](n2cc(Cn3cc(C)c(=O)[nH]c3=O)nn2)ON1C (racemic)  CC50 (HeLa; cell growth or viability; 72 h): > 250 µM
Cc1cccc(F)c1N1CCC(N2Cc3cn(CC(C)(F)F)nc3N(Cc3ccccc3C(F)(F)F)C2=O)CC1  IC50 (CYP2B6; enzyme activity, inhibitor; human, liver microsomes): > 10 µM
Cc1ccn2c(C(=O)N3CCN(Cc4cn(-c5ccc([N+](=O)[O-])cc5)nn4)CC3)c(C)nc2c1  CC50 (HeLa; cell growth or viability, resazurin): > 100 µM
Fc1ccc(-c2csc(NN=Cc3ccc(C(F)(F)F)cc3)n2)cc1  haemolysis (haemolysis; human; 50 µM, 30 min, pH 7.4): 25.7%
COc1ccc(S(=O)(=O)Nc2cc(OC)c(NC(=O)CCCl)cc2OC)cc1  IC50 (HeLa; cell growth or viability, XTT; 72 h): 16 µM
Oc1ccc(Cl)cc1C=NNc1nc(-c2ccc(F)cc2)cs1  haemolysis (haemolysis; human; 100 µM, 30 min, pH 7.4): 52.5%
CCOP(=O)(OCC)[C@@H]1C[C@H](n2cc(Cn3ccc(NC(C)=O)nc3=O)nn2)ON1C (racemic)  CC50 (HeLa; cell growth or viability; 72 h): > 250 µM
Cc1ccn2c(C(=O)N3CCN(CCn4cc(-c5ccc(C(C)(C)C)cc5)nn4)CC3)c(C)nc2c1  CC50 (HeLa; cell growth or viability, resazurin): > 100 µM
CCN(CC)CCCC(C)Nc1ccnc2cc(Cl)ccc12 (centres unmarked)  haemolysis (haemolysis; human; 10 mM, 45 min): 15.4%
CCOc1ccccc1C=NNc1nc(-c2ccc(F)cc2)cs1  haemolysis (haemolysis; human; 10 µM, 30 min, pH 7.4): 0%
C[C@@H]1[C@H](O)[C@@H](C)/C=C/C=C/C=C/C=C/C=C/C=C/C=C/[C@H](O[C@@H]2O[C@H](C)[C@@H](O)[C@H](N)[C@@H]2O)C[C@@H]2O[C@](O)(C[C@@H](O)C[C@@H](O)[C@H](O)CC[C@@H](O)C[C@@H](O)CC(=O)O[C@H]1C)C[C@H](O)[C@H]2C(=O)O  haemolysis (haemolysis; human; 4 µg/mL, 1 h): 93.2%
CC(CCc1ccccc1)=NNc1nc(-c2ccc(F)cc2)cs1  haemolysis (haemolysis; human; 50 µM, 30 min, pH 7.4): 8.38%
Cc1ccn2c(C(=O)N3CCN(Cc4cn(-c5cccc([N+](=O)[O-])c5)nn4)CC3)c(C)nc2c1  CC50 (HeLa; cell growth or viability, resazurin): > 100 µM
Fc1ccc(-c2csc(NN=Cc3ccccc3C(F)(F)F)n2)cc1  haemolysis (haemolysis; human; 10 µM, 30 min, pH 7.4): 4.43%
OC(Cn1cncn1)(Cn1cncn1)c1ccc(F)cc1F  haemolysis (haemolysis; human; 1 µg/mL, 1 h): 3.39%
Cc1nc2ccc(Cl)cn2c1C(=O)N1CCN(Cc2cn(-c3ccc([N+](=O)[O-])cc3)nn2)CC1  CC50 (HeLa; cell growth or viability, resazurin): > 100 µM
CCOP(=O)(OCC)[C@@H]1C[C@@H](n2cc(C(=O)OC)nn2)ON1C (relative stereo)  CC50 (HEL; cell growth or viability; 72 h): > 100 µM
CCc1ccc(-n2cc(CN3CCN(C(=O)c4c(C)nc5cc(C)ccn45)CC3)nn2)cc1  CC50 (HeLa; cell growth or viability, resazurin): > 100 µM
CCOP(=O)(OCC)[C@@H]1C[C@@H](n2cc(Cn3ccc(=O)[nH]c3=O)nn2)ON1C (racemic)  CC50 (HeLa; cell growth or viability; 72 h): ≥ 250 µM
